In brackets after ≈: the same amount, converted by molar mass.
Experiments:
[1] = tested on: Alternaria solani; assay: Antimicrobial activity against Alternaria solani at 50 ug/mL by mycelium growth rate method; type: functional
Method in brief: (§1)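 Mycelium growth-rate assay with anthranilamide and fenpiclonil as controls. Colony diameter is measured once the mycelia have grown completely, and the inhibition rate is calculated from the diameters by formula.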

[2] = tested on: Botryosphaeria berengeriana; assay: Antimicrobial activity against Physalospora piricola at 50 ug/mL by mycelium growth rate method; type: functional; method in brief: as §1
[3] = tested on: Fusarium; assay: Antimicrobial activity against Fusarium […] at 50 ug/mL by mycelium growth rate method; type: functional; method in brief: as §1
[4] = tested on: Fusarium graminearum; assay: Antimicrobial activity against Gibberella zeae at 50 ug/mL by mycelium growth rate method; type: functional
Method in brief: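 Mycelium growth rate assay with anthranilamide and fenpiclonil as controls. Once mycelia had grown completely, the mycelial diameter was measured and the inhibition rate was calculated from it by formula.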

[5] = tested on: Mycosphaerella arachidis; assay: Antimicrobial activity against Cercospora arachidicola at 50 ug/mL by mycelium growth rate method; type: functional; method in brief: as §1
[6] = tested on: Fusarium; assay: Antimicrobial activity against Fusarium […] by mycelium growth rate method; type: functional, organism-based; method in brief: as §1
[7] = tested on: Mycosphaerella arachidis; assay: Antimicrobial activity against Cercospora arachidicola by mycelium growth rate method; type: functional, organism-based; method in brief: as §1
[8] = tested on: Alternaria solani; assay: Antimicrobial activity against Alternaria solani by mycelium growth rate method; type: functional, organism-based; method in brief: as §1
[9] = tested on: Botryosphaeria berengeriana; assay: Antimicrobial activity against Physalospora piricola by mycelium growth rate method; type: functional, organism-based; method in brief: as §1
[10] = tested on: Fusarium graminearum; assay: Antimicrobial activity against Gibberella zeae by mycelium growth rate method; type: functional, organism-based

SMILES	inhibition at 50 µg/mL [1] [%]	inhibition at 50 µg/mL [2] [%]	inhibition at 50 µg/mL [3] [%]	inhibition at 50 µg/mL [4] [%]	inhibition at 50 µg/mL [5] [%]	EC50 [6] [µg/mL]	EC50 [7] [µg/mL]	EC50 [8] [µg/mL]	EC50 [9] [µg/mL]	EC50 [10] [µg/mL]
N#Cc1cccc(CONC(=O)c2cc(Br)c(Br)[nH]2)c1	21.1	25.3	18	8.8	35.7	–	–	–	–	–
N#Cc1ccc(CONC(=O)c2cc(Br)c(Br)[nH]2)cc1	31.6	48.1	19	20.6	35	–	–	–	–	–
O=C(NOCc1ccc([N+](=O)[O-])cc1)c1cc(Br)c(Br)[nH]1	26.7	16.7	17.6	13	18.8	–	–	–	–	–
CO/C=C(/C(=O)OC)c1ccccc1CONC(=O)c1cc(Br)c(Br)[nH]1	52.4	13.6	6.7	0	26.7	–	–	–	–	–
C#CCOc1ccc(CONC(=O)c2ccc[nH]2)cc1OC	35.3	100	16.7	9.1	20	> 50	> 50	> 50	4.5 (≈ 15 µM)	> 50
O=C(NOCc1ccc(F)cc1)c1ccc[nH]1	0	6.2	0	7	12	–	–	–	–	–
CO/C=C(/C(=O)OC)c1ccccc1CONC(=O)c1ccc[nH]1	0	16.1	0	8.5	13.3	–	–	–	–	–
C#CCOc1ccc(CONC(=O)c2[nH]c(Br)c(Br)c2Br)cc1OC	11.8	25.8	22.2	9.1	33.3	–	–	–	–	–
O=C(NOCc1ccc(F)cc1)c1[nH]c(Br)c(Br)c1Br	19.2	18.5	8.3	15.5	28	–	–	–	–	–
CO/C=C(/C(=O)OC)c1ccccc1CONC(=O)c1[nH]c(Br)c(Br)c1Br	5.9	25	27.8	13.6	26.7	–	–	–	–	–
C#CCOc1ccc(CONC(=O)c2cc(Cl)c(Cl)[nH]2)cc1OC	42.3	6.2	0	21.1	44	–	–	–	–	–
O=C(NOCc1ccc(F)cc1)c1cc(Cl)c(Cl)[nH]1	30.8	18.5	22.2	19.5	16	–	–	–	–	–
CO/C=C(/C(=O)OC)c1ccccc1CONC(=O)c1cc(Cl)c(Cl)[nH]1	42.3	24.7	8.3	21.1	40	–	–	–	–	–
C#CCOc1ccc(CON(C)C(=O)c2ccc[nH]2)cc1OC	13.3	5.8	31.6	0	19.2	–	–	–	–	–
C#CCOc1ccc(CON(C)C(=O)c2cccn2C)cc1OC	16.7	6	31.6	20	7.7	–	–	–	–	–
C#CCOc1ccc(CONC(=O)c2cc(Br)c(Br)[nH]2)cc1OC	64.9	90	47.1	8.7	56.3	> 50	24.4 (≈ 53.2 µM)	20 (≈ 43.7 µM)	9.78 (≈ 21.3 µM)	> 50

SMILES	inhibition at 50 µg/mL [1] [%]	inhibition at 50 µg/mL [2] [%]	inhibition at 50 µg/mL [3] [%]	inhibition at 50 µg/mL [4] [%]	inhibition at 50 µg/mL [5] [%]	EC50 [6] [µg/mL]	EC50 [7] [µg/mL]	EC50 [8] [µg/mL]	EC50 [9] [µg/mL]	EC50 [10] [µg/mL]
COc1ccc(CONC(=O)c2cc(Br)c(Br)[nH]2)cc1OC	73.3	50	41.2	4.6	60	–	–	–	–	–
O=C(NOCc1ccc2c(c1)OCO2)c1cc(Br)c(Br)[nH]1	31.6	18.5	23.8	14.7	75	–	–	–	–	–
O=C(NOCc1ccccc1)c1cc(Br)c(Br)[nH]1	66.7	40.9	40	9.1	53.3	–	–	–	–	–
O=C(NOCc1ccccc1F)c1cc(Br)c(Br)[nH]1	76.2	27.3	41.2	18.2	50.3	–	–	–	–	–
O=C(NOCc1cccc(F)c1)c1cc(Br)c(Br)[nH]1	61.9	40.9	40.8	4.5	54	–	–	–	–	–
O=C(NOCc1ccc(F)cc1)c1cc(Br)c(Br)[nH]1	66.5	55.1	58	21.7	62.5	–	–	–	–	–
O=C(NOCc1ccccc1Cl)c1cc(Br)c(Br)[nH]1	19	13.4	0	13.6	20	–	–	–	–	–
O=C(NOCc1cccc(Cl)c1)c1cc(Br)c(Br)[nH]1	66.7	38.9	47	17.4	80	–	–	–	–	–
O=C(NOCc1ccc(Cl)nc1)c1cc(Br)c(Br)[nH]1	5.3	37	23.8	0	28.6	–	–	–	–	–
O=C(NOCc1ccc(Cl)cc1Cl)c1cc(Br)c(Br)[nH]1	21.1	33.3	33.3	11.8	35.7	–	–	–	–	–
O=C(NOCc1ccc(Cl)c(Cl)c1)c1cc(Br)c(Br)[nH]1	40	27.8	23.5	17.4	43.8	–	–	–	–	–
O=C(NOCc1ccc(Br)cc1)c1cc(Br)c(Br)[nH]1	31.6	33.3	4.8	2.9	50	–	–	–	–	–
N#Cc1ccccc1CONC(=O)c1cc(Br)c(Br)[nH]1	10.5	14.8	14	14.7	14.3	–	–	–	–	–
NC(=O)c1ccccc1N [ANTHRANILAMIDE]	42.3	43.2	27.8	38	52	–	–	–	–	–
N#Cc1c[nH]cc1-c1cccc(Cl)c1Cl [FENPICLONIL]	100	100	18	100	100	> 50	0.38 (≈ 1.6 µM)	0.55 (≈ 2.32 µM)	0.8 (≈ 3.37 µM)	1.71 (≈ 7.21 µM)

Reference: ChEMBL document CHEMBL1770104, “Design, synthesis and antifungal activities of novel pyrrole alkaloid analogs” (Eur J Med Chem, 2011)
